HKDC1 activator: HKDC1 (human) hexokinase activation; activity change, negative = activation, % at 20 µM; AID 493187; recombinant HKDC1, G6PDH/diaphorase resazurin fluorescence; stronger effect = lower value; Q2TB90; actives 0.056% (n = 340,000);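 active means activation of 40% or more at 20 µM, a change of -40% or lower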
Target sequence (Q2TB90 whole entry, looked up): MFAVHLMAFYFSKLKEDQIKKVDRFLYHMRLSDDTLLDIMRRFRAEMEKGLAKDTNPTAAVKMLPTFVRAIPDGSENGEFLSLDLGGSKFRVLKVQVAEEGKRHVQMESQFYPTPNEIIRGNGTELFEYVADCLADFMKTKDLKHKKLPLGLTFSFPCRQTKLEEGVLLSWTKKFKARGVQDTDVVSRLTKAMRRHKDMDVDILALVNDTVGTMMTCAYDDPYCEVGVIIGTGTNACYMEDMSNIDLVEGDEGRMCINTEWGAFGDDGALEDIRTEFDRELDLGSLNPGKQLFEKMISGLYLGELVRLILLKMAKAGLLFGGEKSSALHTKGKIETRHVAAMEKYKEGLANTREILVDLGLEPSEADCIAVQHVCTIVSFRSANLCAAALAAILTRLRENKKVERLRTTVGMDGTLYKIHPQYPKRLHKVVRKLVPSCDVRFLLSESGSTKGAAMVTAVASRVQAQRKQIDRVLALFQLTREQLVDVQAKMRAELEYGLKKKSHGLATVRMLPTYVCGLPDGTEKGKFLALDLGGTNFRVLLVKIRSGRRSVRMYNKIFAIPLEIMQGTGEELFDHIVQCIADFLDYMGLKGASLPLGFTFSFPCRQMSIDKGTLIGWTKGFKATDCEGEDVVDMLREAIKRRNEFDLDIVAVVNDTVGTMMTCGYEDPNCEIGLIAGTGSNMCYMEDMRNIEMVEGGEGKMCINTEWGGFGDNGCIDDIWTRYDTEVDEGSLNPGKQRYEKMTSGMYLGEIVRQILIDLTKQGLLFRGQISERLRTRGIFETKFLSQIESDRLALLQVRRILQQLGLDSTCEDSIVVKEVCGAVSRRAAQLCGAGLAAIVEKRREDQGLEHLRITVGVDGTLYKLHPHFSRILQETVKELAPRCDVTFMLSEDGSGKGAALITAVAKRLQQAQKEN
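Material – in-house human HKDC1 enzyme, G6PDH and diaphorase coupling enzymes · Input – HKDC1 at 5 µg/mL final · Buffer or medium – pH 8.0 Tris with MgCl2 · Dosing – single compound dose of 20 µM, 1% DMSO final · Incubation – 90 min, room temperature · Technique – resorufin fluorescence from 100 µM resazurin, NADP 1 mM, Ex 525/Em 613 nm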
Of the large screens only hits and unclear results are named; the others gave an inactive call. These entries were drawn from the full list.

COc1ccc(OC)c(NC(=O)CSc2ccc(-c3ccco3)nn2)c1	none
COc1cccc2c1C(=O)C=C(C)C2=O	HKDC1 activator -43.4
O=C(/C=C/c1cccc([N+](=O)[O-])c1)c1ccc([N+](=O)[O-])o1	none
COCC(=O)OC1CCn2c1nc1c2C(=O)C(C)=C(NC(C)=O)C1=O (stereo not drawn)	none
CCCN(CCC)C(=O)c1cc([N+](=O)[O-])cc2c1-c1ccc([N+](=O)[O-])cc1C2=C(C#N)C#N	none
Oc1ccc(Br)cc1CNc1cccc2cccnc12	none
Cc1n[nH]c(=O)c2c(NC(=O)CSc3nnc(C4CC4)n3C)oc(C)c12	none
CC(=O)C1=C(c2cccc([N+](=O)[O-])c2)N(C(C)=O)n2c(C)nnc2S1	HKDC1 activator -308
Cc1onc(-c2ccccc2)c1C(=O)NC(=S)NNC(=O)c1ccccc1O	HKDC1 activator -44.5
CC1=NOC(=O)/C1=C\c1ccc(-c2ccc(Br)cc2)o1	none
c1coc(-c2nc(-c3ccco3)c(-c3ccco3)nc2-c2ccco2)c1	none
COc1cc(/C=C2/C(=O)NN(c3ccc(Cl)c(Cl)c3)C2=O)cc([N+](=O)[O-])c1O	none
O=NNc1nc2ccccc2n1Cc1ccccc1	HKDC1 activator -40
CC1(C)Cc2c(c(N3CCOCC3)nc3sc4c(NCC5CCCO5)nnnc4c23)CS1 (stereo not drawn)	none
O=C1C(Cl)=C(N2CCC(C(=O)O)CC2)C(=O)c2ccccc21	none
COc1ccc(-c2csc(Nc3ccc(S(N)(=O)=O)cc3)n2)cc1	HKDC1 activator -41.5
CC(C)c1nc2oc3c(NCCO)ncnc3c2c2c1COC(C)(C)C2	none
O=C1NN(c2ccccc2)C(=O)/C1=C/c1ccc(Sc2ccc(Cl)cc2)o1	none
C[n+]1c2cc(N)ccc2cc2ccc(N)cc21	none
O=C(O)c1cc(O)c2c(c1)C(=O)c1cccc(O)c1C2=O	none
COC1=C(Br)C(=O)c2ncccc2C1=O	none
O=C(CCl)N(c1ccc(Cl)cc1)c1c[nH]c2ccccc12	none
O=c1[nH][nH]c2c(N=Cc3ccccc3O)ccc(F)c12	none
COC(=O)c1c(NC(C)=O)sc(Cc2ccccc2)c1C	HKDC1 activator -77.4
Cc1ccccc1OCCCN1C(=O)C(=O)c2cccc(C)c21	none
O=C(Cc1ccc(Cl)cc1Cl)Nc1cccc(S(=O)(=O)Nc2ccccc2F)c1	HKDC1 activator -40.7
O=C(O)COc1ccc(/C=N/NC(=O)c2ccc(-c3csc(Nc4ccc(Cl)cc4)n3)cc2)cc1	none
O=C1c2ccc3c4c(ccc(c24)C(=O)N1c1ccc(O)cc1)C(=O)N(c1ccc(O)cc1)C3=O	none
Cc1c(N=C2C=CC(=O)c3ccccc32)c(=O)n(-c2ccccc2)n1C	none
O=c1c2ccccc2nc(/C=C/c2cccnc2)n1Cc1ccccc1	none
O=C1C(Nc2ccccc2)=C/C(=N/S(=O)(=O)c2cccs2)c2ccccc21	none
COc1ccc(CN2CCn3nc(C(=O)NC(C)C)cc3C2=O)cc1	HKDC1 activator -75
O=C1C=C(N2CCOCC2)c2ccccc2C1=O	none
Oc1ccc2ccccc2c1/C=N/c1nccs1	none
Oc1c(Br)cc(Br)cc1/C=N/c1nc2c(s1)CCCC2	none
COc1ccc(OC(=O)N2C/C(=C/c3ccccc3)C(=O)/C(=C\c3ccccc3)C2)cc1	none
Cc1cc([N+](=O)[O-])nn1CC(=O)N/N=C/c1ccc(O)cc1O	HKDC1 activator -49
Oc1ccc(/C=N/Nc2ccnc3cc(Cl)ccc23)c(O)c1O	none
CCOC(=O)C(C(=O)OCC)c1cc(Br)c2noc3c2c1C(=O)c1ccccc1-3	none
CC(=O)Nc1ccc(NC2=C/C(=N/S(=O)(=O)c3cccs3)c3ccccc3C2=O)cc1	none
O=C(COc1ccccc1/C=C\c1[nH]c(=O)[nH]c(=O)c1[N+](=O)[O-])Nc1ccccc1	none
Cc1oc2c(c1C(=O)c1ccc(Cl)cc1)C(=O)C(=O)c1ccccc1-2	none
O=C(O)CSc1cc(NS(=O)(=O)c2ccc(Br)cc2)c2ccccc2c1O	none
CCOC(=O)Cn1c2ccc(F)cc2c2nc(C)sc21	HKDC1 activator -62
Cc1cc(C)c(S(=O)(=O)/N=C2/C=C(Sc3ncn[nH]3)C(=O)c3ccccc32)cc1C	none
Cc1[nH]c2ccccc2c1C(C#N)(C#N)C1C(=O)c2ccccc2C1=O	none
[S-]c1nnc(-c2ccc(Br)cc2)n1-c1ccccc1.[Zn+2]	none
Cc1ccc(/C=C/c2nc3sc(C(=O)O)c(C)c3c(=O)[nH]2)cc1[N+](=O)[O-]	none
Cc1ccc(NC(=O)CN2C(=O)S/C(=C/c3ccc(-c4cc(C(=O)O)ccc4C)o3)C2=O)cc1C	none
O=C1C(=Cc2ccc(Br)o2)C(=O)c2ccccc21	none
COc1ccc(N=c2ssnc2Cl)cc1	HKDC1 activator -55
O=C(O)c1ccc(-c2ccc(/C=c3/sc4nc5ccccc5n4c3=O)o2)cc1Cl	none
CC(=O)Nc1ccc2cc3ccc(NC(C)=O)cc3nc2c1	none
O=C(Nc1ccc(Nc2ccncc2)cc1)c1ccc(Nc2ccnc3ccc([N+](=O)[O-])cc23)cc1	none
Cc1ccc(C)c(S(=O)(=O)Nc2cc(SCC(=O)O)c(O)c3ccccc23)c1	none
Cc1nc2sc3c(NCc4ccco4)ncnc3c2c2c1COC(C)(C)C2	none
FC(F)Sc1ccc(N=C2NN=C(c3ccc4c(c3)OCCO4)CS2)cc1	HKDC1 activator -101
Cn1c(-c2ccccc2)c(C(=O)CC#N)c2ccccc21	HKDC1 activator -45.2
CCC1C/C(=C\c2cccnc2)C(=O)/C(=C/c2cccnc2)C1 (stereo not drawn)	none
C=CC(=O)N1C/C(=C/c2ccc(Cl)cc2)C(=O)/C(=C\c2ccc(Cl)cc2)C1	none
CC(C)(C)N=C1NN=C(c2ccc(S(=O)(=O)N3CCCCC3)cc2)CS1	HKDC1 activator -67
O=C1C(Cl)=C(NC(=O)c2ccccc2)C(=O)C(Cl)=C1NC(=O)c1ccccc1	none
Cc1cc(C)n(Cc2ccc(C(=O)N/N=C/c3ccc(-c4ccc([N+](=O)[O-])cc4)o3)o2)n1	none
O=C1C=C(Nc2ccccc2C(=O)O)c2ccccc2C1=O	none
CC1=NOC(=O)/C1=C\c1ccc(-c2cc(Cl)ccc2Cl)o1	none
C[c-]1[c-](C)[c-](C)[c-](C)[c-]1C.[Fe].c1cc2nccc(N3CCCC3)[c-]2c1 (stereo not drawn)	none
COc1ccc(-n2cccc2/C=C2\C(=N)N3N=C(c4ccco4)SC3=NC2=O)cc1	none
COc1ccc(N(CCCN2C(=O)c3cccc4cccc(c34)C2=O)C(=O)c2cccnc2)cc1	none
CCOC(=O)c1c(NC(=O)CSc2nnnn2-c2ccc(OC)cc2)sc(C)c1C	HKDC1 activator -48
COCCNc1ccc([N+](=O)[O-])cc1C(=O)Nc1cccc(C)n1	HKDC1 activator -57.6
CCC(=O)OC1(C)C(=O)C2=COC(c3ccc(OC)cc3)=CC2=C(Br)C1=O (stereo not drawn)	none
CCOc1ccc(S(=O)(=O)Nc2cc(SCC(=O)O)c(O)c3ccccc23)cc1	none
COC(=O)c1ccc2c(c1)C(C)(C)C(/C=C/c1ccccc1O)=[N+]2C	none
Fc1ccccc1N=C1NN=C(c2ccccc2)CS1	HKDC1 activator -82
Cc1cc(C)cc(-n2c(N)c(C(=O)Nc3c(C)n(C)n(-c4ccccc4)c3=O)c3nc4ccccc4nc32)c1	none

High-throughput results deposited in PubChem by Sanford-Burnham Center for Chemical Genomics.
